Activity calls are given as the source filed them. The calls are words filed in the database; no cut-off is given here.

Common to all, as to format: functional, organism-based
Test [1] relates to Human alphaherpesvirus 1. As to the kind of experiment: Antiviral activity against ACV-sensitive Herpes simplex virus 1 KOS infected in female Balb/c mouse assessed as reduction in ulcerated lesion at 50 mg/g applied topically as cream formulation 5 times a day at 3 hrs interval for 10 days measured on day 3 to day 5 post infection. The settings on record: strain KOS. In outline:
(§1)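 Balb/c mice (5 weeks, 22–27 g; six per group, sexes tested separately) had the right mid-flank depilated under i.p. anaesthesia and needle-scarified 24 h later. They were inoculated with 70 μL HSV-1 KOS (10^5 PFU/mL). From 4 h post-infection, O/W emulsion with 0.7% w/w mangiferin or ACV cream (50 mg/g) was applied topically 5 times daily for 10 days. Lesions were scored daily.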

Test [2] has as its system Human alphaherpesvirus 1. As to the kind of experiment: Antiviral activity against ACV-sensitive Herpes simplex virus 1 KOS infected in male Balb/c mouse assessed as reduction in ulcerated lesion at 50 mg/g applied topically as cream formulation 5 times a day at 3 hrs interval for 10 days measured on day 2 post infection. As to conditions: strain KOS. An outline of the steps:
as §1

The test system of test [3] is Human alphaherpesvirus 1. As to the kind of experiment: Antiviral activity against ACV-sensitive Herpes simplex virus 1 KOS infected in male Balb/c mouse assessed as reduction in ulcerated lesion at 50 mg/g applied topically as cream formulation 5 times a day at 3 hrs interval for 10 days measured on day 7 post infection. The settings on record: strain KOS. In outline: as §1

The test system of test [4] is Human alphaherpesvirus 1. Put plainly: Antiviral activity against ACV-resistant Herpes simplex virus 1 AR-29 infected in female Balb/c mouse assessed as reduction in skin lesion at 50 mg/g applied topically as cream formulation 5 times a day at 3 hrs interval for 10 days. An outline of the steps: (§2)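 Balb/c mice, 5 weeks old, six per group. Right mid-flank depilated under i.p. anaesthesia, needle-scarified 24 h later and inoculated with 70 μL HSV-1 AR-29 (10^5 PFU/mL). Topical 0.7% w/w O/W emulsion or ACV cream (50 mg/g) starts 4 h post-infection, 5 times daily for 10 days. Lesions are scored daily.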

The subject of test [5] is Human alphaherpesvirus 1. Put plainly: Antiviral activity against ACV-resistant Herpes simplex virus 1 AR-29 infected in female Balb/c mouse assessed as reduction in zosteriform lesion at 50 mg/g applied topically as cream formulation 5 times a day at 3 hrs interval for 10 days measured on day 7 post infection. An outline of the steps:
as §2

For test [6], the system named is Human alphaherpesvirus 1. Put plainly: Antiviral activity against ACV-resistant Herpes simplex virus 1 AR-29 infected in male Balb/c mouse assessed as reduction in ulcerated lesion at 50 mg/g applied topically as cream formulation 5 times a day at 3 hrs interval for 10 days measured on day 5 post infection. In outline: as §2
Test [7] has as its system Human alphaherpesvirus 1. As to the kind of experiment: Antiviral activity against ACV-resistant Herpes simplex virus 1 AR-29 infected in male Balb/c mouse assessed as reduction in zosteriform lesion at 50 mg/g applied topically as cream formulation 5 times a day at 3 hrs interval for 10 days measured on day 5 post infection. In outline:
as §2

Regarding `Nc1nc2c(ncn2COCCO)c(=O)[nH]1`, the result in the test with Human alphaherpesvirus 1 [1], with Human alphaherpesvirus 1 [2], in the test with Human alphaherpesvirus 1 [4], with Human alphaherpesvirus 1 [6] and in the test with Human alphaherpesvirus 1 [7] was inactive. For the same compound, the result in the test on Human alphaherpesvirus 1 [3] and in the test on Human alphaherpesvirus 1 [5] was Active.
